In experiment [1] the target is 72 kDa type IV collagenase (Homo sapiens) (UniProt P08253). The experiment in a line: Inhibition of recombinant human MMP-2 using GRIGFL substrate up to 20 uM. The procedure, abridged: (§1)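 Outsourced microfluidic protease panel. Compound was preincubated with each protease for 30 min at 25 °C, then peptide substrate was added for 3 h at 25 °C and quenched with SDS/EDTA/iodoacetate. Substrate-to-product conversion was measured on LabChip. Compounds were tested singly in a 12-point 3-fold dilution series, top 20 μM (5 μM for two reference compounds).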

The next experiment addresses T1, Caspase-1 (Homo sapiens) (UniProt P29466).
T1 sequence (whole entry): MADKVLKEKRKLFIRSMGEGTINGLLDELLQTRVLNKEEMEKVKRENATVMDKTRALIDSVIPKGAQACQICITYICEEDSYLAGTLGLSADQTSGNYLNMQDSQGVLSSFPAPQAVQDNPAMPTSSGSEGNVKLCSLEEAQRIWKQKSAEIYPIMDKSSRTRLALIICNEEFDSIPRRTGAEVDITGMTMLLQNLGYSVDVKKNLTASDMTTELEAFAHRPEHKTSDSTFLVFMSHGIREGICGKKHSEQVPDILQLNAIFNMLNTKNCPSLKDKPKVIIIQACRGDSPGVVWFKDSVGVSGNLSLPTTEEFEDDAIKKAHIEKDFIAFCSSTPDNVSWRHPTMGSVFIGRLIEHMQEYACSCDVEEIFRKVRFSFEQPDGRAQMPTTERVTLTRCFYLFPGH
Description: Inhibition of recombinant human caspase 1 using WEHDGPKR substrate at up to 20 uM after 3 hrs. The method, boiled down:
as §1

Experiment [2] addresses Coagulation factor X (Homo sapiens) (UniProt P00742). The experiment in a line: Inhibition of recombinant human factor 10a using ALPRTMFIQ substrate at up to 20 uM after 3 hrs. The procedure, abridged: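 Each protease was preincubated 30 min at 25 °C with compound in its assay buffer. Peptide substrate was then added and the reaction ran 3 h at 25 °C before quenching with SDS/EDTA/iodoacetate. Substrate-to-product conversion (%) was read by microfluidic electrophoresis. Compounds were tested in singlicate as 12-point 3-fold dilutions from 20 μM to 0.1 nM. IC50 was taken as the concentration giving 50% of no-compound control activity.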

For experiment [3], the target named is Angiotensin-converting enzyme (Homo sapiens) (UniProt P12821). Description: Inhibition of recombinant human ACE using RPFNYLAK substrate up to 20 uM. The procedure, abridged:
as §1

The target of another experiment is T2, Caspase-7 (Homo sapiens) (UniProt P55210).
T2 sequence (whole entry): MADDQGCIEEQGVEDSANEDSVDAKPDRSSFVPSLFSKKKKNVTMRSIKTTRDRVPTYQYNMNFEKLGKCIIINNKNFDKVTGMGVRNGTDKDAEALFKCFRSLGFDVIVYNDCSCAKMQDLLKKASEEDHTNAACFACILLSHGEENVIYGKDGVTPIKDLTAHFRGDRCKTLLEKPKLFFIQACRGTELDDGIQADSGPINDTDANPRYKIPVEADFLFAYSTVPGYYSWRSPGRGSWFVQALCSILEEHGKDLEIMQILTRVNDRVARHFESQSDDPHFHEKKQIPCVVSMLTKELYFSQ
The experiment in a line: Inhibition of recombinant human caspase 7 using DEVDAA substrate at up to 20 uM after 3 hrs. The method, boiled down:
as §1

In experiment [4] the target is Stromelysin-1 (Homo sapiens) (UniProt P08254). Description: Inhibition of recombinant human MMP-3 using GRIGFL substrate up to 20 uM. The procedure, abridged: as §1
The target in another experiment is T3, Cytochrome P450 2B6 (Homo sapiens, UniProt P20813).
T3 sequence (P20813 whole entry): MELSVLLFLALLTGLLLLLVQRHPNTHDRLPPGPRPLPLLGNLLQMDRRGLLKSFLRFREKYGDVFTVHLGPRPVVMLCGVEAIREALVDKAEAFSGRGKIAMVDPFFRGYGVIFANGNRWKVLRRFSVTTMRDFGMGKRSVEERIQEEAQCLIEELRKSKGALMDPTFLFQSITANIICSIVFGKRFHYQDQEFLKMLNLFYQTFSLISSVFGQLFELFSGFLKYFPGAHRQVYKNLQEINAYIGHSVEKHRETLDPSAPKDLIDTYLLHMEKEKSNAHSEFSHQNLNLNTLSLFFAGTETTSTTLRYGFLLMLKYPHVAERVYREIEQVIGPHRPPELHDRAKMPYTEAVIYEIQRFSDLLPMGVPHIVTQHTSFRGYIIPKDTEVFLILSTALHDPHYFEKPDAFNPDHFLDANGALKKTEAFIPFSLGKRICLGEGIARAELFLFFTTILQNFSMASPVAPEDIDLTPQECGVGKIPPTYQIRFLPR
The experiment in a line: Inhibition of CYP2B6 (unknown origin) using bupropion substrate. The format is ADME. The method, boiled down: (§2)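 Human liver microsomes with probe substrate and an NADPH-regenerating system in 0.1 M potassium phosphate pH 7.4 at 37 °C, run in duplicate. Inhibitor at 0–20 μM (0–2.5 μM for one compound), eight concentrations. Reactions were stopped with acetonitrile/formic acid containing isotope-labelled internal standard, and metabolite area ratios were compared with and without inhibitor. IC50 was taken by linear interpolation between bracketing concentrations.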

The target of the next experiment is T4, Cytochrome P450 2C8 (Homo sapiens, UniProt P10632).
T4 sequence (P10632 whole entry): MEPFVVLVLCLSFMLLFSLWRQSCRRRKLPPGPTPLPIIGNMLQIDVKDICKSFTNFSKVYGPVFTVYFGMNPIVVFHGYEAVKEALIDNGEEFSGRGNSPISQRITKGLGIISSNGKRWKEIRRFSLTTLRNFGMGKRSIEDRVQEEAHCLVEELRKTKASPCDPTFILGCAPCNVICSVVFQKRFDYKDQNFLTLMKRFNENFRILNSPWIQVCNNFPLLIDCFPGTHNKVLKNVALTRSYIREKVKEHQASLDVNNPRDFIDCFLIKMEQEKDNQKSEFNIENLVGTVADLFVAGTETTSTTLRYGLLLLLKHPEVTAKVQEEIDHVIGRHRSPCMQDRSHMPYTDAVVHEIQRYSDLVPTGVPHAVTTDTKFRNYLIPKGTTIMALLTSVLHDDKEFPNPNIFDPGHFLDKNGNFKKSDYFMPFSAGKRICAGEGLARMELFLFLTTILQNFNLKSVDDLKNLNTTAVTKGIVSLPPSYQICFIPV
Description: Inhibition of CYP2C8 (unknown origin) using amodiaquine substrate. The format is ADME. The procedure, abridged: as §2

The target in a further experiment is Cytochrome P450 2D6 (Homo sapiens, UniProt P10635). Description: Inhibition of CYP2D6 (unknown origin) using dextromethophan substrate. The format is ADME. The method, boiled down: as §2
A further experiment deals with Cytochrome P450 2C9 (Homo sapiens, UniProt P11712). The experiment in a line: Inhibition of CYP2C9 (unknown origin) using diclofenac substrate. The format is ADME. The method, boiled down: as §2
For a further experiment, the target named is Cytochrome P450 2C19 (Homo sapiens, UniProt P33261). The experiment in a line: Inhibition of CYP2C19 (unknown origin) using (S)-mephentoin substrate. Format: ADME. The procedure, abridged: as §2

A value given as a limit tells only on which side of the number the result lay.

A word on the inhibition: it is the change of the read-out against control, counted positive when it falls. One may read the IC50 as the concentration needed to halve the response being measured.

Chain of Cytochrome P450 2C19 (P33261 whole entry): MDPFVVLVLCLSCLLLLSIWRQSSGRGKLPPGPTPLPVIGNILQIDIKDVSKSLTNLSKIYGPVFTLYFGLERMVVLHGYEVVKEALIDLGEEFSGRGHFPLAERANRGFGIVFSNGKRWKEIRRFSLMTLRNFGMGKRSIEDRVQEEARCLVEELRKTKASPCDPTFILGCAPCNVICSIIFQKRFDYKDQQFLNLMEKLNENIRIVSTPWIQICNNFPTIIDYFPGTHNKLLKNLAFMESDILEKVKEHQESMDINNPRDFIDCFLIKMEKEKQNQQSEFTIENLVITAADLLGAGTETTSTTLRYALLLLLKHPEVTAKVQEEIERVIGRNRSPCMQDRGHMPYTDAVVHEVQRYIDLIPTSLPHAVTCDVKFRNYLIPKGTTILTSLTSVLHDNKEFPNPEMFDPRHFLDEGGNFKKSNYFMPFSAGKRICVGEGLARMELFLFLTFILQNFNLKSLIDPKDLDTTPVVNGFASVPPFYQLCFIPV
Chain of Coagulation factor X (Homo sapiens) (P00742 41-179 limits assumed): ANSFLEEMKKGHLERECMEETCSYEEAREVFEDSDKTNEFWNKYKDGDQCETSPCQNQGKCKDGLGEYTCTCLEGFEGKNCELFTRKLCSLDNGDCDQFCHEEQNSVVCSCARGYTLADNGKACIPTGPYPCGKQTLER
Chain of Coagulation factor X (Homo sapiens) (P00742 235-488 limits assumed): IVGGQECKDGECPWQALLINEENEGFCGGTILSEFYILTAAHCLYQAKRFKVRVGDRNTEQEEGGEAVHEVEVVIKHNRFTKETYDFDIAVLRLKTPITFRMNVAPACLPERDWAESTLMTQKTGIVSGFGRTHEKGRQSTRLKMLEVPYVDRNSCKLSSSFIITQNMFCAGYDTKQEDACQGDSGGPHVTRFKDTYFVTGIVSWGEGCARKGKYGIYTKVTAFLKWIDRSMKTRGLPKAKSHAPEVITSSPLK
Chain of Cytochrome P450 2D6 (P10635 whole entry): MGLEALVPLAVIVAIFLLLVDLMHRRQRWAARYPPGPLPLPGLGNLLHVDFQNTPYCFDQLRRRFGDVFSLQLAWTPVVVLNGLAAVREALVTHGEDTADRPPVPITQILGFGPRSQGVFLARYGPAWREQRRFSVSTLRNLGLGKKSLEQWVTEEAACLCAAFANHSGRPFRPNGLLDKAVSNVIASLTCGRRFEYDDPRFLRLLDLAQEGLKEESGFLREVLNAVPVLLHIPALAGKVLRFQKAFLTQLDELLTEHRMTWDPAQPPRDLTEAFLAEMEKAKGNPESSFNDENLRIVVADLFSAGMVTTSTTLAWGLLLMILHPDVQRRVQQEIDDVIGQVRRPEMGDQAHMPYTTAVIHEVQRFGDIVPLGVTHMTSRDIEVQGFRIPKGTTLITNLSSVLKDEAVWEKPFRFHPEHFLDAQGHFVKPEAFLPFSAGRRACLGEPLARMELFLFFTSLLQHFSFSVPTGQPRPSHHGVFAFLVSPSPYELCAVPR
Chain of Cytochrome P450 2C9 (P11712 whole entry): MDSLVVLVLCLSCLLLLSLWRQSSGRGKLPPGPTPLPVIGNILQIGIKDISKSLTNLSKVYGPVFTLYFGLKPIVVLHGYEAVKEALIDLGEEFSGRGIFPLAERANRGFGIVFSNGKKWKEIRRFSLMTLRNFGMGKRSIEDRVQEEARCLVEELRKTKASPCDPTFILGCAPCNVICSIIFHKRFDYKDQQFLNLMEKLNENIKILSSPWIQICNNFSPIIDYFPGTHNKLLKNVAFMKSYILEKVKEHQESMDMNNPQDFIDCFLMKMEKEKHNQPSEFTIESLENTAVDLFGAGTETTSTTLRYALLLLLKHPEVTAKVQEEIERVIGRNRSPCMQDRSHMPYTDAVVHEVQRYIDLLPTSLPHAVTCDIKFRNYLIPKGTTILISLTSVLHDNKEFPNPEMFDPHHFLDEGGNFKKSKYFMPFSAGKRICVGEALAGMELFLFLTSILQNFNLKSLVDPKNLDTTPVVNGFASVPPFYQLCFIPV
Chain of Angiotensin-converting enzyme (Homo sapiens) (P12821 whole entry): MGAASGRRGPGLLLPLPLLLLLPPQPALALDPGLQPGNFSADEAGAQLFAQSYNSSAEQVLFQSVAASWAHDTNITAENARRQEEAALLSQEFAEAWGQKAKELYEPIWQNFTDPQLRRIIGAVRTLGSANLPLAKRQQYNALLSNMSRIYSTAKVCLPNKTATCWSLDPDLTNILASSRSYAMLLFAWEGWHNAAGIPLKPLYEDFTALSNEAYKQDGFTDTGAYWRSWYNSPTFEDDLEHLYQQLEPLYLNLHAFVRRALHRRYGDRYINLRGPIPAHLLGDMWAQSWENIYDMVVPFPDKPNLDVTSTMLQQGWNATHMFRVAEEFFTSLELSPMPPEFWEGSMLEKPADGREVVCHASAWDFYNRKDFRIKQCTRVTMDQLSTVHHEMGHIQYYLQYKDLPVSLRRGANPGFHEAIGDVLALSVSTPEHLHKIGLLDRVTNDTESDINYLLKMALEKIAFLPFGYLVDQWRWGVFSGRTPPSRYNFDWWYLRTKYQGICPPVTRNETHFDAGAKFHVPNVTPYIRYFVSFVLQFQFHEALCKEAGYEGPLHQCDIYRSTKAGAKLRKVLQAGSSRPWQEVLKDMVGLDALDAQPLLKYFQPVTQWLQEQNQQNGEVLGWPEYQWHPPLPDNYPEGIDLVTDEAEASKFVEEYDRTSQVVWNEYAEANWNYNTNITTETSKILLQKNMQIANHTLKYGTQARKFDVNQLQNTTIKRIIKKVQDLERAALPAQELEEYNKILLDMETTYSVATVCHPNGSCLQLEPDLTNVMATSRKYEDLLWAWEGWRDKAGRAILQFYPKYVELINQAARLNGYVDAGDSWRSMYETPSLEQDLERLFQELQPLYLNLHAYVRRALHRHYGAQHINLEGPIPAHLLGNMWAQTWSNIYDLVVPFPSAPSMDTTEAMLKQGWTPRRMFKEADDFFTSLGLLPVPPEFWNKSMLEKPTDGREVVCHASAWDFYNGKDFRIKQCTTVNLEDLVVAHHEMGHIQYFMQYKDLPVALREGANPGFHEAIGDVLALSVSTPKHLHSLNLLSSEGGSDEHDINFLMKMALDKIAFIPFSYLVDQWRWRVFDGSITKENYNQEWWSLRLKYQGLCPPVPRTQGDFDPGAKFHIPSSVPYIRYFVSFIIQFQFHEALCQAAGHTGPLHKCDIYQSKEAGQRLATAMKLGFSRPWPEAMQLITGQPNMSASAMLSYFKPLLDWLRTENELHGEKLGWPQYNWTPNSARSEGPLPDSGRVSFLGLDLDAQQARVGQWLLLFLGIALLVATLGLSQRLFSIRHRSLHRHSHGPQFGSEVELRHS
Chain of Stromelysin-1 (Homo sapiens) (P08254 100-477 limits assumed): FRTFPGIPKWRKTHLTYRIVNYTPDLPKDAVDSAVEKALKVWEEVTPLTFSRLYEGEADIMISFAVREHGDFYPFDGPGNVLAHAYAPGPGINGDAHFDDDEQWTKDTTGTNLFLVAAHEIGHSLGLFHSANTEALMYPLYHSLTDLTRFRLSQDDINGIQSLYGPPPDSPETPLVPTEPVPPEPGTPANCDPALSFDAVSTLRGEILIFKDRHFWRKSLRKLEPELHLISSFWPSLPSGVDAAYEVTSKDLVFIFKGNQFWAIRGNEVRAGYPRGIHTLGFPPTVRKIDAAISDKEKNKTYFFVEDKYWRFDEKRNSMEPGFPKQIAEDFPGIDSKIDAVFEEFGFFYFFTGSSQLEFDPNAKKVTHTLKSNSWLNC
Chain of 72 kDa type IV collagenase (Homo sapiens) (P08253 110-660 limits assumed): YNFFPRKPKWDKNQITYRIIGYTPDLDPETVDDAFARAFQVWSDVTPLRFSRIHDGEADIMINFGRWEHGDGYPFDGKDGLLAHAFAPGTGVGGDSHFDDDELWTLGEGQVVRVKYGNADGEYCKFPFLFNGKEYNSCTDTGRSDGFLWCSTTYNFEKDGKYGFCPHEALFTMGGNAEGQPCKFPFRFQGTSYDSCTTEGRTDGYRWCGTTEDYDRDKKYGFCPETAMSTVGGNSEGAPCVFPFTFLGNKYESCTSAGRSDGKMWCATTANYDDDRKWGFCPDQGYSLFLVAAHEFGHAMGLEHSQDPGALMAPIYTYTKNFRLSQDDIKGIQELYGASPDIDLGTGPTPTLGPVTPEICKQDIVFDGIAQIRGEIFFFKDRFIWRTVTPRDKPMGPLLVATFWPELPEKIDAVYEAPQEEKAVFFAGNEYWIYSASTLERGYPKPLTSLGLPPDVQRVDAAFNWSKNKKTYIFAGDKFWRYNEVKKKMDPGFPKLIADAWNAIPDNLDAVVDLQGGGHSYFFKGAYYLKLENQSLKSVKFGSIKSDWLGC

As to `Cc1ccc(CSc2nc(O)c3c(n2)CCC3)cc1`, the inhibition was above 10% in [1]; below 10% on Caspase-1 (Homo sapiens); below 10% in experiment [2]; above 10% in experiment [3]; below 10% on Caspase-7 (Homo sapiens); above 10% in experiment [4].

Consider `Cc1cc(CNC(=O)c2cc(C(=O)NCc3ccc(F)c(C)c3)ncn2)ccc1F`, for which the 50% inhibitory concentration (IC50) at Cytochrome P450 2B6, against Cytochrome P450 2C8, on Cytochrome P450 2D6, against Cytochrome P450 2C9 and at Cytochrome P450 2C19 was above 20 µM throughout.

As for `Cn1c(=O)n(Cc2ccc(C(=O)O)cc2)c(=O)c2cc(C#CCc3ccccc3)ccc21`, the IC50 against Cytochrome P450 2B6, at Cytochrome P450 2C8, against Cytochrome P450 2D6, against Cytochrome P450 2C9 and against Cytochrome P450 2C19 was above 2.5 µM each time.

With `Oc1nc(SCc2ccc(Cl)cc2)nc2c1CCC2`, the IC50 against Cytochrome P450 2B6 was above 20 µM; against Cytochrome P450 2C8, above 20 µM; against Cytochrome P450 2D6, above 20 µM; against Cytochrome P450 2C9, 19 µM; at Cytochrome P450 2C19, 6.5 µM. Further, the inhibition is above 10% in experiment [1]; below 10% on Caspase-1 (Homo sapiens); below 10% in experiment [2]; above 10% in [3]; below 10% on Caspase-7 (Homo sapiens); above 10% in [4].

Take `COC(=O)c1ccc(CSc2nc3c(c(=O)[nH]2)CCC3)cc1`: the IC50 against Cytochrome P450 2B6, against Cytochrome P450 2C8, at Cytochrome P450 2D6, on Cytochrome P450 2C9 and against Cytochrome P450 2C19 was above 20 µM throughout. In addition, the inhibition in experiment [1] is above 10%; at Caspase-1 (Homo sapiens), below 10%; in [2], below 10%; in [3], above 10%; at Caspase-7 (Homo sapiens), below 10%; in experiment [4] it was above 10%.

For the origin of these results see ChEMBL document CHEMBL3352788, “Characterization of selective exosite-binding inhibitors of matrix metalloproteinase 13 that prevent articular cartilage degradation in vitro” (J Med Chem, 2014).
